SDO1 yeast rescue: sdo1-depleted yeast growth rescue | AID 817 | z-score at 10 µM | S. cerevisiae sdo1-depleted JHY4D growth rescue, OD600 30 h; hits give high values; pdr5 snq2 efflux-pump mutant strain | hit rate 0.21% among 140,000;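 active = z-score above 3 at both the 24 hr and the 30 hr optical density reads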
Yeast lifespan up: extends the lifespan of yeast | inhibition of the nicotinamide effect, % at 10 µM | S. cerevisiae growth with nicotinamide, OD615; deaD strain in restrictive glucose medium | hit rate 0.68% among 130,000;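 active = inhibition above a set limit, placed 3 SD over the median of all compounds, cut at about 26% in these data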
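System: Modified budding yeast, DeaD strain | Buffer or medium: Restrictive glucose medium | Also added: 1.5 mM nicotinamide | Doses: 10 µM single point, 0.25% DMSO | Schedule: 48 h compound exposure at 30 °C, humidified | Detection: Absorbance at 615 nm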
Yeast growth inh: reduces growth of yeast BB579 in restrictive medium; S. cerevisiae BB579 growth, OD615, 48 h; inhibition, % at 10 µM; hit rate 0.51% among 140,000; AID 804;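 active = inhibition above a set limit, 3 SD over the mean compound inhibition, cut at about 44% in these data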
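Detection: OD615 turbidity measurement; Material: Saccharomyces cerevisiae DeaD strain BB579, replicative lifespan model yeast; Timing: 48 h exposure, 30 °C; Doses: single 10 µM dose; Medium: CSMM-D restrictive synthetic medium containing dextrose (glucose); Controls: amphotericin B at 10 µg/mL as positive control.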
RAM network inh: inhibitors of the yeast RAM network; hit rate 1.8% among 190,000; S. cerevisiae dse1pr::URA3 reporter, 5-FOA growth OD615, 2 d; analog-sensitive cbk1-as2 kinase mutant strain; inhibition, % at 50 µM; AID 868;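 active = inhibition above a set limit, 3 SD over mean compound inhibition, cut at about 8.4% in these data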;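 also: inhibition rescues growth on 5-FOA so higher OD means more RAM inhibition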
sdo1 rescue conf: SDO1-depleted yeast growth rescue confirmation. hit rate 44% among 440. AID 949. OD recovery (test concentration not listed). S. cerevisiae JHY4D (SDO1-depleted) growth rescue, OD600, 30 h; hits give high values; efflux-deficient strain, SNQ2 and PDR5 mutated. shares compounds with SDO1 yeast rescue;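 active = yeast growth recovered at 30 hours, either rising with dose fitted slope above 0.001 or with average optical density gain above 0.07, some results past the limit were not filed as active; inactive = growth falling with dose or no effect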
Numbers stand for hits. Only some compounds are listed: those with a hit (about 2.7% of all), similar ones and a draw of the others.

Results for C#CCOCCOCCOCCNc1nc(N2CCN(C(=O)[C@H]([C@@H](C)CC)n3cc([C@@H](N)CC(C)C)nn3)CC2)nc(N2CCN(C(=O)[C@H](CCCCN)n3cc([C@@H](N)CO)nn3)CC2)n1 ?
RAM network inh: inactive

Results for O=C(CSc1nnc(-c2ccco2)n1Cc1ccco1)NCc1cccs1 ?
SDO1 yeast rescue: 6.45; Yeast lifespan up: inactive; Yeast growth inh: inactive; RAM network inh: inactive; sdo1 rescue conf: 0.071

How did COc1ccccc1NC(=O)C1=C(C)NC(=O)NC1c1ccc(C)cc1 (stereo not drawn) do in these assays?
SDO1 yeast rescue: inactive; Yeast lifespan up: inactive; Yeast growth inh: inactive; RAM network inh: inactive

What do the screens show for `COc1ccc(OC)c(-n2c(=S)[nH]c3cc(C(=O)N(C)Cc4ccccc4)ccc3c2=O)c1`?
RAM network inh: inactive

How did O=C(NC1CCCCC1)C(c1ccc(O)c(O)c1)N(C(=O)Cn1nnc2ccccc21)c1cccc(O)c1 (stereo not drawn) do in these assays?
RAM network inh: inactive

Results for COc1cc2c(cc1NC(=O)c1cccc([N+](=O)[O-])c1)oc1ccccc12 ?
SDO1 yeast rescue: 3; Yeast lifespan up: inactive; Yeast growth inh: inactive; RAM network inh: inactive; sdo1 rescue conf: inactive

What do the screens show for `N#CC(c1ccccc1)c1ccc(C(=O)c2ccc(F)cc2)cc1` (stereo not drawn)?
SDO1 yeast rescue: inactive; Yeast lifespan up: inactive; Yeast growth inh: inactive; RAM network inh: inactive

What do the screens show for `NS(=O)(=O)c1ccc(NC(=O)CSC2=NC(=O)C(c3ccccc3)C(=O)N2)cc1` (stereo not drawn)?
SDO1 yeast rescue: 8.7; Yeast lifespan up: inactive; Yeast growth inh: inactive; RAM network inh: inactive; sdo1 rescue conf: inactive

What do the screens show for `O=C(NNS(=O)(=O)c1cccc(Cl)c1)c1cc(-c2ccc(F)cc2)nc2ccccc12`?
RAM network inh: inactive

Results for CC1CCN(C(=O)C2CCC(CNS(=O)(=O)c3cccc4cccnc34)CC2)CC1 (stereo not drawn) ?
SDO1 yeast rescue: 9.6; Yeast lifespan up: inactive; Yeast growth inh: inactive; RAM network inh: inactive; sdo1 rescue conf: inactive

What do the screens show for `COc1ccc(Cn2cc(C(=O)c3ccccc3)c(=O)c3cc(OC)ccc32)cc1`?
SDO1 yeast rescue: inactive; Yeast lifespan up: inactive; Yeast growth inh: inactive; RAM network inh: inactive

What do the screens show for `Cc1c(C(=O)NCCCN2CCOCC2)oc2c1C1(CCC2)SCCS1`?
SDO1 yeast rescue: inactive; Yeast lifespan up: inactive; Yeast growth inh: inactive; RAM network inh: inactive

Results for c1ccc(NC2=Nc3cccc4cccc2c34)cc1 ?
RAM network inh: inactive

How did CC1=NN(C(=O)CCc2ccc3c(c2)OCO3)C(O)(C(F)(F)F)C1 (stereo not drawn) do in these assays?
RAM network inh: inactive

What do the screens show for `COc1c(C)cc(Br)cc1C(=O)Nc1ccc(S(N)(=O)=O)cc1`?
RAM network inh: inactive

How did COc1ccc(S(=O)(=O)NC(C)CCc2ccccc2)cc1 (stereo not drawn) do in these assays?
RAM network inh: inactive

What do the screens show for `CN(Cc1ccccc1)C(=S)Nc1ccc(OC(F)F)cc1`?
SDO1 yeast rescue: 9.1; Yeast lifespan up: inactive; Yeast growth inh: inactive; RAM network inh: inactive; sdo1 rescue conf: inactive

What do the screens show for `CCC(OC(=O)c1nsc(Cl)c1Cl)C(=O)NC(C)(C)CC` (stereo not drawn)?
RAM network inh: inactive

How did CC(C)NC1CS(=O)(=O)CC1O (stereo not drawn) do in these assays?
SDO1 yeast rescue: 5.5; Yeast lifespan up: 58; Yeast growth inh: inactive; RAM network inh: inactive; sdo1 rescue conf: 0.095

Results for C#CC(CC)(CC)NC(=O)NC1CCCCC1 ?
RAM network inh: inactive

What do the screens show for `CC(C)NC(=O)COC(=O)c1cc(F)c(F)cc1Cl`?
SDO1 yeast rescue: 5.6; Yeast lifespan up: inactive; Yeast growth inh: inactive; RAM network inh: inactive; sdo1 rescue conf: 0.085

Results for c1ccc(Oc2cccc(NC3=NCCC3)c2)cc1 ?
SDO1 yeast rescue: 15; Yeast lifespan up: inactive; Yeast growth inh: inactive; RAM network inh: inactive; sdo1 rescue conf: inactive

How did COc1ccc(Cc2nc(-c3ccccc3)no2)cc1 do in these assays?
SDO1 yeast rescue: inactive; Yeast lifespan up: inactive; Yeast growth inh: inactive; RAM network inh: inactive

Results for COc1ccc(OC)c(C2=NOC(C(=O)NCc3ccco3)C2)c1 (stereo not drawn) ?
SDO1 yeast rescue: 7.6; Yeast lifespan up: inactive; Yeast growth inh: inactive; RAM network inh: inactive; sdo1 rescue conf: inactive

Results for COc1cccc(-n2c(CCn3nc(C)c([N+](=O)[O-])c3C)n[nH]c2=S)c1 ?
SDO1 yeast rescue: 3.22; Yeast lifespan up: inactive; Yeast growth inh: inactive; RAM network inh: inactive; sdo1 rescue conf: inactive

High-throughput results from PubChem.
